# Experiments:
# Rattus norvegicus [1] = experiment: The percent fall in systolic blood pressure at 1.5 / 4 hr after peroral administration of 50 mg/kg in DOCA/saline hypertensive rats at 2 hr; Non significant; format: functional, organism-based; set-up: dose 50 mg/kg; conditions: Artery, at 50 mg/kg
# Rattus norvegicus [2] = experiment: Starting systolic blood pressure at dose of 50 mg/kg in rat; format: functional, Artery
# Summary of the method: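 Mean systolic blood pressure before dosing for each group of four DOCA/saline hypertensive rats given 50 mg/kg orally. It indicates how far hypertension was established.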
# Rattus norvegicus [3] = experiment: Percent fall in systolic blood pressure at 1.5 / 4 hr after peroral administration of 50 mg/kg in DOCA/saline hypertensive rats at 6 h; Non significant; format: functional, organism-based; set-up: dose 50 mg/kg; conditions: Artery, at 50 mg/kg
# Rattus norvegicus [4] = experiment: The percent fall in systolic blood pressure at 1.5 / 4 hr after peroral administration of 50 mg/kg in DOCA/saline hypertensive rats at 24 hr; Non significant; format: functional, organism-based; set-up: dose 50 mg/kg; conditions: Artery, at 50 mg/kg
# Rattus norvegicus [5] = experiment: The percent fall in systolic blood pressure at 1.5 / 4 h after peroral administration of 50 mg/kg in DOCA/saline hypertensive rats at 2 hr; format: functional, Artery; conditions: route oral
Compound,Fall (Rattus norvegicus [1]),SP (Rattus norvegicus [2]),Fall (Rattus norvegicus [3]),Fall (Rattus norvegicus [4]),Fall (Rattus norvegicus [5]),SP (Rattus norvegicus [2]; 50 mg/kg)
O=C(NC(=O)c1ccccc1)NC1CCN(CC(=O)C2COc3ccccc3O2)CC1 (stereo not drawn),Not significant,181 mmHg,Not significant,Not significant,–,–
O=C(NC(=O)c1ccccc1)NC1CCN(CC(O)C2COc3ccccc3O2)CC1 (stereo in doubt; 29) [listing 1 of 2 here],Not significant,–,Not significant,Not significant,–,–
O=C(Nc1ccc(Cl)cc1)NC1CCN(CC(O)C2COc3ccccc3O2)CC1 (stereo not drawn),Not significant,178 mmHg,Not significant,Not significant,–,–
O=C(Nc1cccc(C(F)(F)F)c1)NC1CCN(CCCC(=O)c2ccccc2)CC1,Not significant,177 mmHg,Not significant,Not significant,–,–
O=C(NC(=S)NC1CCN(CC(O)C2COc3ccccc3O2)CC1)c1ccc(Cl)cc1 (stereo not drawn),Not significant,175 mmHg,Not significant,Not significant,–,–
COc1ccc(NC(=O)NC2CCN(CC(O)C3COc4ccccc4O3)CC2)cc1 (stereo not drawn),–,190 mmHg,Not significant,Not significant,17%,–
O=C(Nc1ccccc1)NC1CCN(CC(O)C2COc3ccccc3O2)CC1 (stereo in doubt; 30) [listing 1 of 2 here],–,–,–,–,–,182 mmHg
O=C(NC(=O)c1ccccc1)NC1CCN(CC(=O)c2ccccc2)CC1,–,166 mmHg,Not significant,Not significant,-23%,–
O=C(Nc1ccccc1)NC1CCN(CC(O)C2COc3ccccc3O2)CC1 (stereo in doubt; 31) [listing 1 of 2 here],–,–,–,–,35%,171 mmHg
O=C(NC(=O)c1ccccc1)NC1CCN(CCc2ccccc2)CC1,Not significant,180 mmHg,Not significant,Not significant,–,–
O=C(NC(=O)c1ccccc1)NC1CCN(CC(O)c2ccccc2)CC1 (stereo not drawn),–,182 mmHg,Not significant,Not significant,21%,–
CN(C(=O)NC(=O)c1ccccc1)C1CCN(CCc2c[nH]c3ccccc23)CC1,–,186 mmHg,Not significant,Not significant,40%,–
COc1ccc(C(=O)NC(=O)NC2CCN(CC(O)C3COc4ccccc4O3)CC2)cc1 (stereo not drawn),Not significant,165 mmHg,Not significant,Not significant,–,–
CC(=O)Nc1ccc(OCC(O)CN2CCC(NC(=O)NC(=O)c3ccccc3)CC2)cc1 (stereo not drawn),Not significant,179 mmHg,Not significant,Not significant,–,–
O=C(NC(=O)c1cccs1)NC1CCN(CCCC(=O)c2c[nH]c3ccccc23)CC1,Not significant,181 mmHg,Not significant,Not significant,–,–
CN(/C(S)=N/c1ccccc1)C1CCN(CCc2c[nH]c3ccccc23)CC1,Not significant,172 mmHg,Not significant,Not significant,–,–
O=C(NC(=O)c1cccs1)NC1CCN(CCCC(=O)c2ccccc2)CC1,–,190 mmHg,Not significant,Not significant,30%,–
O=C(Nc1ccccc1)NC1CCN(CC(O)C2COc3ccccc3O2)CC1 (stereo in doubt; 31) [listing 2 of 2 here],–,–,Not significant,Not significant,–,–

Compound,Fall (Rattus norvegicus [1]),SP (Rattus norvegicus [2]),Fall (Rattus norvegicus [3]),Fall (Rattus norvegicus [4]),Fall (Rattus norvegicus [5]),SP (Rattus norvegicus [2]; 50 mg/kg)
COc1ccccc1OCC(O)CN1CCC(NC(=O)NC(=O)c2ccccc2)CC1 (stereo not drawn),–,189 mmHg,Not significant,Not significant,17%,–
O=C(NC(=O)c1ccccc1)NC1CCN(CCCc2c[nH]c3ccccc23)CC1,Not significant,191 mmHg,Not significant,Not significant,–,–
COc1ccccc1OCC(O)CN1CCC(NC(=O)NC(=O)c2ccc(F)cc2)CC1 (stereo not drawn),Not significant,196 mmHg,Not significant,Not significant,–,–
O=C(NC1CCCCC1)NC1CCN(CC(O)C2COc3ccccc3O2)CC1 (stereo not drawn),–,172 mmHg,Not significant,Not significant,26%,–
O=C(Nc1ccccc1)NC1CCN(CCCC(=O)c2c[nH]c3ccccc23)CC1,Not significant,187 mmHg,Not significant,Not significant,–,–
O=C(NC(=O)c1ccccc1)NC1CCN(CC(O)C2COc3ccccc3O2)CC1 (stereo in doubt; 29) [listing 2 of 2 here],–,–,–,–,–,178 mmHg
N=C(NC(=O)c1ccccc1)NC1CCN(CCc2c[nH]c3ccccc23)CC1,Not significant,165 mmHg,Not significant,Not significant,–,–
N=C(NC(=O)c1ccccc1)NC1CCN(CCCC(=O)c2ccccc2)CC1,Not significant,188 mmHg,Not significant,Not significant,–,–
O=C(Nc1ccccc1)NC1CCN(CC(O)COc2cccc3ccccc23)CC1 (stereo not drawn),Not significant,170 mmHg,Not significant,Not significant,–,–
OC(CN1CCC(/N=C(\S)Nc2ccccc2)CC1)C1COc2ccccc2O1 (stereo not drawn),–,182 mmHg,Not significant,Not significant,26%,–
O=C(NC(=S)NC1CCN(CCc2c[nH]c3ccccc23)CC1)c1ccccc1,Not significant,200 mmHg,Not significant,Not significant,–,–
O=C(Nc1ccccc1)NC1CCN(CC(O)C2COc3ccccc3O2)CC1 (stereo in doubt; 30) [listing 2 of 2 here],Not significant,–,Not significant,Not significant,–,–
O=C(NC(=O)c1ccccc1)NC1CCN(CC(O)C2COc3ccccc3O2)CC1 (stereo in doubt; 28) [listing 1 of 2 here],–,–,–,–,–,174 mmHg
O=C(NC(=O)c1ccccc1)NC1CCN(CC(O)C2COc3ccccc3O2)CC1 (stereo in doubt; 28) [listing 2 of 2 here],Not significant,–,Not significant,Not significant,–,–
N/C(S)=N/C1CCN(CCc2c[nH]c3ccccc23)CC1,–,189 mmHg,Not significant,Not significant,20%,–
O=C(NC(=O)c1ccc(F)cc1)NC1CCN(CC(O)C2COc3ccccc3O2)CC1 (stereo not drawn),–,183 mmHg,Not significant,Not significant,17%,–
O=C(NC(=O)c1ccccc1)NC1CCN(CCCC(=O)c2c[nH]c3ccccc23)CC1,–,187 mmHg,Not significant,Not significant,16%,–
O=C(NC1CCCCC1)NC1CCN(CCc2c[nH]c3ccccc23)CC1,–,176 mmHg,Not significant,Not significant,15%,–

# Reference: ChEMBL document CHEMBL1121617, “Antihypertensive ureidopiperidines” (1980)
